Experimental data reported in ChEMBL document CHEMBL4261642, “Design, synthesis, and ex vivo evaluation of a selective inhibitor for retinaldehyde dehydrogenase enzymes” (Bioorg Med Chem, 2018).
pIC50, pKi: −log10 of the molar value.

How the values were obtained:
[1] = target: T1, Aldehyde dehydrogenase 1A1 (Gallus gallus, UniProt P27463); experiment: Inhibition of N-terminal His6-tagged recombinant chick RALDH1 expressed in Escherichia coli BL21(DE3) cells using RAL as substrate preincubated for 20 mins followed by substrate addition and measured after 30 mins in presence of NADH by fluorescence assay
T1 sequence (P27463 whole entry): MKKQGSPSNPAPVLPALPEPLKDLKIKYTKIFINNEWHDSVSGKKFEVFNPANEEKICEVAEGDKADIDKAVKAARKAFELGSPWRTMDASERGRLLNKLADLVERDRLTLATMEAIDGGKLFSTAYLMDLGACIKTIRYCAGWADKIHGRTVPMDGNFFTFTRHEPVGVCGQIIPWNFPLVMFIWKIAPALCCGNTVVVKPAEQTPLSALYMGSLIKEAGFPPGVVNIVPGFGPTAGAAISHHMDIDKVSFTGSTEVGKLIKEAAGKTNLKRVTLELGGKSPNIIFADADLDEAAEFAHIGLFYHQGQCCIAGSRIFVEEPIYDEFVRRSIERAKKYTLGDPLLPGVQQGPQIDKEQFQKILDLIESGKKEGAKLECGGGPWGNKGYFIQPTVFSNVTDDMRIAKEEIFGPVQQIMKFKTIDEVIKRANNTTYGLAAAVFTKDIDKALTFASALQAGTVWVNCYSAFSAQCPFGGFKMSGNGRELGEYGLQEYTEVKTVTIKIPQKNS
In short: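 Purified His-tagged recombinant enzyme in dialysis buffer with 2 mM DTT. Amounts were chick RALDH1 2 μg (0.358 μM), chick RALDH2 0.5 μg (0.091 μM), chick RALDH3 2 μg (0.355 μM) and human RALDH2 1 μg (0.176 μM). Enzyme pre-incubated 20 min at 37°C with 0–10 μM inhibitor in DMSO. Reaction started with final 4 mM NAD+ in pyrophosphate pH 8.2 buffer plus 250 μM retinaldehyde, 30 min at 37°C. NADH read fluorimetrically (Ex/Em 540/590) against a standard curve. Triplicates, 3–5 experiments.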

Gallus gallus [2] = species: Gallus gallus; experiment: (§1) Inhibition of N-terminal His6-tagged recombinant chick RALDH3 expressed in Escherichia coli BL21(DE3) cells at 100 nM using RAL as substrate assessed as Km preincubated for 20 mins followed by substrate addition and measured after 30 mins in presence of NADH by fluorescence assay (reference value: 84.45 +/- 30.99 microM)
[3] = target: T2, Retinal dehydrogenase 2 (Gallus gallus) (UniProt O93344); experiment: Inhibition of N-terminal His6-tagged recombinant chick RALDH2 expressed in Escherichia coli BL21(DE3) cells at 25 nM using RAL as substrate assessed as remaining activity preincubated for 20 mins followed by compound washout by ultrafiltration and subsequent addition of substrate and measured after 30 mins in presence of NADH by fluorescence assay (reference value: 100.0 +/- 11.57%)
T2 sequence (whole entry): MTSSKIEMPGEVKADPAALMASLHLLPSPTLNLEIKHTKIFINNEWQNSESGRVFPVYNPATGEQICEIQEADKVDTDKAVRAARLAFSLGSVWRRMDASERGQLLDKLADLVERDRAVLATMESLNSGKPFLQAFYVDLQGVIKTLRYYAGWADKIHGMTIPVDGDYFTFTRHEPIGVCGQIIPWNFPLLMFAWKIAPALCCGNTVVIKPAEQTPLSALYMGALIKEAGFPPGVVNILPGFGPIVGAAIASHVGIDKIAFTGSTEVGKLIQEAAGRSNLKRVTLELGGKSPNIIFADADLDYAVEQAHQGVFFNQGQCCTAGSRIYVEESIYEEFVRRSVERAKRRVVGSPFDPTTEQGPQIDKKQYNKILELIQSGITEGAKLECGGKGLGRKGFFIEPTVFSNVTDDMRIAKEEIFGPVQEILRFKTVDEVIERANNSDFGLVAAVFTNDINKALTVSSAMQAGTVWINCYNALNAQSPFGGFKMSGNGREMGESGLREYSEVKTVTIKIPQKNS
In short: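 Chick RALDH2 (91 nM) pre-incubated 20 min with 0–50 nM inhibitor. Unbound inhibitor removed by ultrafiltration before adding 250 μM retinaldehyde and 4 mM NAD+, 30 min at 37°C. NADH measured fluorimetrically. Activity expressed as % of vehicle. Triplicates; one-way ANOVA with Bonferroni test.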

Retinal dehydrogenase 2 = target: T3, Retinal dehydrogenase 2 (Homo sapiens, UniProt O94788); experiment: Inhibition of N-terminal His6-tagged recombinant human RALDH2 using RAL as substrate measured after 30 mins in presence of NADH by Morrison's plot analysis
T3 sequence (O94788 whole entry): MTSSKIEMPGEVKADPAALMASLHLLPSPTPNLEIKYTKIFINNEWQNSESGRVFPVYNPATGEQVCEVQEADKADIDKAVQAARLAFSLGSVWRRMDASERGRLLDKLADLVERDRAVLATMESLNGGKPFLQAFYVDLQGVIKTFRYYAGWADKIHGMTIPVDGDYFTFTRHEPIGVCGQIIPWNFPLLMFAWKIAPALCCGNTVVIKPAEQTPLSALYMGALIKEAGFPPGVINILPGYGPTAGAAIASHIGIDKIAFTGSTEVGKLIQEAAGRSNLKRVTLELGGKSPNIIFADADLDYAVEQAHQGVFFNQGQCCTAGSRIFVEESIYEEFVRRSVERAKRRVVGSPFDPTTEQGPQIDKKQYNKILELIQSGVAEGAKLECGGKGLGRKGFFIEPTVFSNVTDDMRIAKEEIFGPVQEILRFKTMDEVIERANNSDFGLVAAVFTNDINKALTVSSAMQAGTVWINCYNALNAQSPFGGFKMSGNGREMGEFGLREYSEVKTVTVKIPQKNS
In short: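 Ki obtained by fitting the Morrison tight-binding equation to the 20-min pre-incubation retinaldehyde/NADH fluorescence inhibition data. Inputs were enzyme concentration (RALDH1 0.358, RALDH2 0.091, RALDH3 0.355, hRALDH2 0.176 μM), substrate concentration and Km. Triplicates from 3–5 independent experiments.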

Gallus gallus [4] = species: Gallus gallus; experiment: as §1, with “250” for “100”, “Vmax” for “Km”, “107.3” for “84.45”, “15.97 pmol/microM/min)” for “30.99 microM)”
[5] = target: T2, Retinal dehydrogenase 2 (Gallus gallus); experiment: Inhibition of RALDH2 in choroidal cytosol fraction from 4 day recovering chick assessed as inhibition of ATRA synthesis at 0.1 to 6 uM pre-incubated for 20 mins followed by […] addition and measured after 30 mins by HPLC analysis
In short: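 Choroid cytosol fractions (100,000 × g supernatant) from 4-day recovering chick eyes pre-incubated 20 min at 37°C with 0.01–6 μM inhibitor or DMSO. Reaction started with 4 mM NAD+ and 25 μM all-trans-retinaldehyde, 30 min at 37°C. ATRA extracted and quantified by reverse-phase HPLC (350 nm, MS). Two experiments, n = 3–5 each.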

[6] = target: T2, Retinal dehydrogenase 2 (Gallus gallus); experiment: Inhibition of N-terminal His6-tagged recombinant chick RALDH2 expressed in Escherichia coli BL21(DE3) cells up to 500 nM using RAL as substrate assessed as Kinact/Ki ratio preincubated up to 40 mins followed by substrate addition and measured after 30 mins in presence of NADH by fluorescence assay
In short: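 Chick RALDH2 pre-incubated 10, 20 and 40 min with 0–500 nM inhibitor, then assayed with retinaldehyde/NAD+ by fluorimetric NADH. kobs taken from linear regression of log % activity remaining versus pre-incubation time. KI and kinact obtained by nonlinear regression of kobs versus inhibitor concentration.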

pIC50 [1]: 6.36
Activity [3]: 33%
pKi (Retinal dehydrogenase 2): 7.19
inhibition [5]: 70 to 96%
Ratio [6]: 124000 M⁻¹ min⁻¹
Structure (SMILES): CC1=C(/C=C/C(C)=C/C=C/C(C)=C/C(=O)C(Cl)Cl)C(C)(C)CCC1
Km (Gallus gallus [2]): 52.7 µM
Vmax (Gallus gallus [4]): 41.6 pmol/µM/min
